Measured values published in ChEMBL document CHEMBL2424622, “Development of amino-pyrimidine inhibitors of c-Jun N-terminal kinase (JNK): kinase profiling guided optimization of a 1,2,3-benzotriazole lead” (Bioorg Med Chem Lett, 2013).

Assays:
[1] = system: Mast/stem cell growth factor receptor Kit (Homo sapiens), P10721 [D816V]; experiment: Competitive binding affinity to KIT D816V mutant (unknown origin) at 10 uM in presence of ATP relative to control
[2] = molecular target: Myosin light chain kinase, smooth muscle (Homo sapiens) (UniProt Q15746); experiment: Competitive binding affinity to MYLK (unknown origin) at 10 uM in presence of ATP relative to control
Chain of Myosin light chain kinase, smooth muscle (Homo sapiens) (Q15746 whole entry): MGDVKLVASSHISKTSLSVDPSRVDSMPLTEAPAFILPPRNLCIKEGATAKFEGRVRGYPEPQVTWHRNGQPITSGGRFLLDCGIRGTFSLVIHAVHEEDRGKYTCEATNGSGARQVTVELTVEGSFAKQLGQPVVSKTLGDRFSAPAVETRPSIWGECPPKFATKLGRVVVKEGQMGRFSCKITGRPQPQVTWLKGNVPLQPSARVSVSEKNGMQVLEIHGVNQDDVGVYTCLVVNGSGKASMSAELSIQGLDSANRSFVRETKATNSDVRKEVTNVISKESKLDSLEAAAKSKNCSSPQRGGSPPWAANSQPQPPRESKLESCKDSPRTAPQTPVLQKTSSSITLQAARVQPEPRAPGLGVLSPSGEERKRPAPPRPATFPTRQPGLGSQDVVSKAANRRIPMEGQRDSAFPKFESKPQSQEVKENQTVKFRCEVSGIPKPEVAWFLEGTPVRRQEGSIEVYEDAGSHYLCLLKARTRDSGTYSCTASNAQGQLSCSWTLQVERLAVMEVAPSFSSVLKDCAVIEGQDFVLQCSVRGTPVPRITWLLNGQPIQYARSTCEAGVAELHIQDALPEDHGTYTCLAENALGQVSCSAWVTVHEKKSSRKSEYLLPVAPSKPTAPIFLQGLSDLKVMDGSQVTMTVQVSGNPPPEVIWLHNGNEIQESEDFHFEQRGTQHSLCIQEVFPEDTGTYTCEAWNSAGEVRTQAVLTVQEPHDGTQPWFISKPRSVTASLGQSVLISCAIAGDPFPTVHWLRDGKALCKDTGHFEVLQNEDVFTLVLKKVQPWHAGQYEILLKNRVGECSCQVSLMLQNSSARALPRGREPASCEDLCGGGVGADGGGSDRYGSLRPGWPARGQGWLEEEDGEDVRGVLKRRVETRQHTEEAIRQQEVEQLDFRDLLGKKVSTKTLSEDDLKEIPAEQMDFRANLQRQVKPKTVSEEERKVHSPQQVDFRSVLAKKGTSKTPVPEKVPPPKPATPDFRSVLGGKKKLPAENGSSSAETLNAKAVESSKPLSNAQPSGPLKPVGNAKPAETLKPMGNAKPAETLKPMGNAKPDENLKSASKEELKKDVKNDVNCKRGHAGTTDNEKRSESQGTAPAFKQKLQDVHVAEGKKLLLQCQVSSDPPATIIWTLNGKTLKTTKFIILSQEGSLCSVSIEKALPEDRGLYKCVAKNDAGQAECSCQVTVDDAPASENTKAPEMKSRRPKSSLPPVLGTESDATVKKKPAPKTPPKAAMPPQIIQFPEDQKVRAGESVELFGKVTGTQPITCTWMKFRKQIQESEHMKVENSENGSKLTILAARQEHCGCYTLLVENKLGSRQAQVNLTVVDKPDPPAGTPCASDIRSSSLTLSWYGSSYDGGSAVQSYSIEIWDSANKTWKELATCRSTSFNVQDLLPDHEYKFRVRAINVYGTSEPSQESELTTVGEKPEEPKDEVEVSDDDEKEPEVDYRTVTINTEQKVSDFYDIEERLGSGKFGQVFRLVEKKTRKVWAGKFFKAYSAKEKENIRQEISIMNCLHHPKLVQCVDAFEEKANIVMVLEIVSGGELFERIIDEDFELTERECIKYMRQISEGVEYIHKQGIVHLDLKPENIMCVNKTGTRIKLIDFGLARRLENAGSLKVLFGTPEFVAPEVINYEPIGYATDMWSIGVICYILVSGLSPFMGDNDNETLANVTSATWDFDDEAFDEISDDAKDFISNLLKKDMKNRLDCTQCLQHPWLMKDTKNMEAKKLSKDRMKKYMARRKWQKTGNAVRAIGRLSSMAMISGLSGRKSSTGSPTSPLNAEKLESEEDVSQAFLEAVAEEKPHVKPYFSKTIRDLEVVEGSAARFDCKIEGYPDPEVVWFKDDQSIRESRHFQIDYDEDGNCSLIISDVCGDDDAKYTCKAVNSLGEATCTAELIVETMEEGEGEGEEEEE

[3] = molecular target: Serine/threonine-protein kinase 10 (Homo sapiens) (UniProt O94804); experiment: Competitive binding affinity to LOK (unknown origin) at 10 uM in presence of ATP relative to control
Chain of Serine/threonine-protein kinase 10 (Homo sapiens) (O94804 whole entry, looked up): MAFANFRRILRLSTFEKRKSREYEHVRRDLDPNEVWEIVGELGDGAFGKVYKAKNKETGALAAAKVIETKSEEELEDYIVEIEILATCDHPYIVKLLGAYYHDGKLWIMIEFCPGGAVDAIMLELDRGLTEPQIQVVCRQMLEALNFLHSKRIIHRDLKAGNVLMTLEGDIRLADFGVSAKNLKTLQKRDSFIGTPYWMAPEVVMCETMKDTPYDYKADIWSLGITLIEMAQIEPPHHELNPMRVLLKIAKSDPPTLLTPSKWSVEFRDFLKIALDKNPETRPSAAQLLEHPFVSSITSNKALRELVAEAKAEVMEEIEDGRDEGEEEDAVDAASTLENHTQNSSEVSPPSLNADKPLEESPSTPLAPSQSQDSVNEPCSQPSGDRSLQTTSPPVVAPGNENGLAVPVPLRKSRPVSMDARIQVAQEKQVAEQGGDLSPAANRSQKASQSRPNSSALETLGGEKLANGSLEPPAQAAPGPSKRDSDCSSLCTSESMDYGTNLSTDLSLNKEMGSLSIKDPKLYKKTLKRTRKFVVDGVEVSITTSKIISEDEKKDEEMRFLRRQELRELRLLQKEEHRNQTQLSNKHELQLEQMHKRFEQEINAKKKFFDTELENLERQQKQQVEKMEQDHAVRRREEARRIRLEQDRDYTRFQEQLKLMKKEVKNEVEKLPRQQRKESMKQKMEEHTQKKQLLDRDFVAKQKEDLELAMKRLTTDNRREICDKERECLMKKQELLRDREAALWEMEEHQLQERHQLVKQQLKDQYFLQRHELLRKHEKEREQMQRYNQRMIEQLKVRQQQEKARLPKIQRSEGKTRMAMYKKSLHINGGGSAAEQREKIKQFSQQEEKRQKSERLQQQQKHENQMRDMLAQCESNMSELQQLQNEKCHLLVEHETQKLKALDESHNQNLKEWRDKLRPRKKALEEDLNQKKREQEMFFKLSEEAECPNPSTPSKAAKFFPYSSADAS

[4] = molecular target: Cyclin-dependent kinase 7 (Homo sapiens, UniProt P50613); experiment: Competitive binding affinity to CDK7 (unknown origin) at 10 uM in presence of ATP relative to control
Chain of Cyclin-dependent kinase 7 (P50613 whole entry): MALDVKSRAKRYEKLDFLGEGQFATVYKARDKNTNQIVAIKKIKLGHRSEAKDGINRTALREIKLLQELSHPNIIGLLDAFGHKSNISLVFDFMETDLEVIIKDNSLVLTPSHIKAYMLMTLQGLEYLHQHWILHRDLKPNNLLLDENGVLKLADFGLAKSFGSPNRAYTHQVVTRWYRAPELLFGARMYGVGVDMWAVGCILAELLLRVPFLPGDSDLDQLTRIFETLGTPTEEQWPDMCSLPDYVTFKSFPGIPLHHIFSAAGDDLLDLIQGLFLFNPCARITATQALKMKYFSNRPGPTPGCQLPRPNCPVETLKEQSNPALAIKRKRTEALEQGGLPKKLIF

[5] = molecular target: T1, Bone morphogenetic protein receptor type-2 (Homo sapiens) (UniProt Q13873); experiment: Competitive binding affinity to BMPR2 (unknown origin) at 10 uM in presence of ATP relative to control
T1 sequence (whole entry): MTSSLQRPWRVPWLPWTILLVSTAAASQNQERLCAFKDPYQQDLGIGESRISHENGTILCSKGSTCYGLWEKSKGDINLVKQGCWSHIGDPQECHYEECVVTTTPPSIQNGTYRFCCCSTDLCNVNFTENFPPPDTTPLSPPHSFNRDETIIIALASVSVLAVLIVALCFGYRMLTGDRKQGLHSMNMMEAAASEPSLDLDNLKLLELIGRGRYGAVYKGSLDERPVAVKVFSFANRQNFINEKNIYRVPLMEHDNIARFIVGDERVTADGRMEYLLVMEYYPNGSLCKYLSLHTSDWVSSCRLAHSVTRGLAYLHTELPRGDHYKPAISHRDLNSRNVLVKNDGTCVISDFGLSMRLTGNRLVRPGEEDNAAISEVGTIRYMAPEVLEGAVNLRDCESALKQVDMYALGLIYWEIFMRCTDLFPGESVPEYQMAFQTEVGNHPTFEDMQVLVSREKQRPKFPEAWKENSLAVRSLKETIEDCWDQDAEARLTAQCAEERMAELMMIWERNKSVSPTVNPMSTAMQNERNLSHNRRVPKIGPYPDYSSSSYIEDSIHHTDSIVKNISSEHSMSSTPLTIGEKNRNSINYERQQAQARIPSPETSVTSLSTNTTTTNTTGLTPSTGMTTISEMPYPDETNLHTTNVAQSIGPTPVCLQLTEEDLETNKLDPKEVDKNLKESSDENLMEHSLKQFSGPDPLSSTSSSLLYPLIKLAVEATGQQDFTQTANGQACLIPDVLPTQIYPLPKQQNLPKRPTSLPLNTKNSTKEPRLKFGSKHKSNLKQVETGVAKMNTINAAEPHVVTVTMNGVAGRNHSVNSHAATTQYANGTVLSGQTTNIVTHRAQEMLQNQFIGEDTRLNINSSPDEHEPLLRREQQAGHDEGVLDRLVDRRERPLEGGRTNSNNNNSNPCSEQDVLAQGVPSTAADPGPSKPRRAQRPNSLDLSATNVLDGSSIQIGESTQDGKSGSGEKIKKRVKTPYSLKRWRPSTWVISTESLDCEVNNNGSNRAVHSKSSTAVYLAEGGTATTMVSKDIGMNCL

[6] = molecular target: Activin receptor type-2A (Homo sapiens) (UniProt P27037); experiment: Competitive binding affinity to ACVR2A (unknown origin) at 10 uM in presence of ATP relative to control
Chain of Activin receptor type-2A (Homo sapiens) (P27037 whole entry): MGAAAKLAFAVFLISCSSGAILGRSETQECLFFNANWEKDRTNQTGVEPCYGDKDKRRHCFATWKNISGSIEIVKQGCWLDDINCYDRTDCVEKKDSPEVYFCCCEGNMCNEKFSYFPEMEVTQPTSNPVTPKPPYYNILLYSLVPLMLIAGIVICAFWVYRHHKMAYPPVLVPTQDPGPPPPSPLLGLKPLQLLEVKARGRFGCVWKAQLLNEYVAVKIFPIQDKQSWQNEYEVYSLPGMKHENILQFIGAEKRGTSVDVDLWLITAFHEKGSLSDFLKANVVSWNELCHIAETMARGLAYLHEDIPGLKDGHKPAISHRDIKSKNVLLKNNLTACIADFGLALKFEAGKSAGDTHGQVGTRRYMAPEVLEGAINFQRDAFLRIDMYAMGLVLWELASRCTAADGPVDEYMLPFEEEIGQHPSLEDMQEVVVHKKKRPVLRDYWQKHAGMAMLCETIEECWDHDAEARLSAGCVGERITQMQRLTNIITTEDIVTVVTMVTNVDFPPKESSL

[7] = molecular target: Tyrosine-protein kinase receptor Tie-1 (Homo sapiens) (UniProt P35590); experiment: Competitive binding affinity to TIE1 (unknown origin) at 10 uM in presence of ATP relative to control
[8] = molecular target: Phosphatidylinositol 4-phosphate 5-kinase type-1 alpha (Homo sapiens) (UniProt Q99755); experiment: Competitive binding affinity to PIP5K1A (unknown origin) at 10 uM in presence of ATP relative to control
Chain of Phosphatidylinositol 4-phosphate 5-kinase type-1 alpha (Homo sapiens) (Q99755 whole entry): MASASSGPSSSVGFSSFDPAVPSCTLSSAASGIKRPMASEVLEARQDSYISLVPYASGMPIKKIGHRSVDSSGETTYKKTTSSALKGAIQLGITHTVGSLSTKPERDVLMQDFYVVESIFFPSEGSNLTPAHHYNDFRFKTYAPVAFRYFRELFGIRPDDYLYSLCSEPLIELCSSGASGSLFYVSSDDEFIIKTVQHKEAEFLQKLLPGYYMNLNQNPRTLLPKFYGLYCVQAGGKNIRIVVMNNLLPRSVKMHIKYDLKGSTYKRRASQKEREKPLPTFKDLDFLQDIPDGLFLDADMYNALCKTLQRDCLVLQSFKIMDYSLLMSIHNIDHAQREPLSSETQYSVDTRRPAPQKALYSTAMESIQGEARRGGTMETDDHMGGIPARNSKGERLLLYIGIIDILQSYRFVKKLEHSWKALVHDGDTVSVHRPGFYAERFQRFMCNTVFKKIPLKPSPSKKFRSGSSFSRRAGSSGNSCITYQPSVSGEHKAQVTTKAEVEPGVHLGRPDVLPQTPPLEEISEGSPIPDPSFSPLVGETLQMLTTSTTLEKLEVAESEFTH

[9] = molecular target: T2, MAP kinase-activated protein kinase 5 (Homo sapiens) (UniProt Q8IW41); experiment: Competitive binding affinity to MAPKAPK5 (unknown origin) at 10 uM in presence of ATP relative to control
T2 sequence (whole entry): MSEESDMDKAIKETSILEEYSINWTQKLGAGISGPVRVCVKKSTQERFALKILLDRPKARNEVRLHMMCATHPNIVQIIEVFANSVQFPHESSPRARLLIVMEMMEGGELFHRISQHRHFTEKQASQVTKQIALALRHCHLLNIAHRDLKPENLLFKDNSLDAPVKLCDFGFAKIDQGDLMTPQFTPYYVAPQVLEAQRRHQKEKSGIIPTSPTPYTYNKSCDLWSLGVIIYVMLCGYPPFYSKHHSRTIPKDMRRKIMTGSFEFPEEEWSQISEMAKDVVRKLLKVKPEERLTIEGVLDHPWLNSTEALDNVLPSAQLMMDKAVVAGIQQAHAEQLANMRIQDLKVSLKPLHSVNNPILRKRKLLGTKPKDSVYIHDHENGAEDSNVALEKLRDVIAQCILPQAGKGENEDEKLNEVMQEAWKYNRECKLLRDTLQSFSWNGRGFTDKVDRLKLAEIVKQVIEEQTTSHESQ

[10] = molecular target: Cyclin-dependent kinase 2 (Homo sapiens) (UniProt P24941); experiment: Competitive binding affinity to CDK2 (unknown origin) at 10 uM in presence of ATP relative to control
Procedure, shortened: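 In vitro ATP-site competition binding assay across a diverse panel of 128 kinases, with each compound tested at a single concentration. Kinase binding is expressed relative to control.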

[11] = molecular target: MAP/microtubule affinity-regulating kinase 3 (Homo sapiens) (UniProt P27448); experiment: Competitive binding affinity to MARK3 (unknown origin) at 10 uM in presence of ATP relative to control
Chain of MAP/microtubule affinity-regulating kinase 3 (Homo sapiens) (P27448 whole entry, looked up): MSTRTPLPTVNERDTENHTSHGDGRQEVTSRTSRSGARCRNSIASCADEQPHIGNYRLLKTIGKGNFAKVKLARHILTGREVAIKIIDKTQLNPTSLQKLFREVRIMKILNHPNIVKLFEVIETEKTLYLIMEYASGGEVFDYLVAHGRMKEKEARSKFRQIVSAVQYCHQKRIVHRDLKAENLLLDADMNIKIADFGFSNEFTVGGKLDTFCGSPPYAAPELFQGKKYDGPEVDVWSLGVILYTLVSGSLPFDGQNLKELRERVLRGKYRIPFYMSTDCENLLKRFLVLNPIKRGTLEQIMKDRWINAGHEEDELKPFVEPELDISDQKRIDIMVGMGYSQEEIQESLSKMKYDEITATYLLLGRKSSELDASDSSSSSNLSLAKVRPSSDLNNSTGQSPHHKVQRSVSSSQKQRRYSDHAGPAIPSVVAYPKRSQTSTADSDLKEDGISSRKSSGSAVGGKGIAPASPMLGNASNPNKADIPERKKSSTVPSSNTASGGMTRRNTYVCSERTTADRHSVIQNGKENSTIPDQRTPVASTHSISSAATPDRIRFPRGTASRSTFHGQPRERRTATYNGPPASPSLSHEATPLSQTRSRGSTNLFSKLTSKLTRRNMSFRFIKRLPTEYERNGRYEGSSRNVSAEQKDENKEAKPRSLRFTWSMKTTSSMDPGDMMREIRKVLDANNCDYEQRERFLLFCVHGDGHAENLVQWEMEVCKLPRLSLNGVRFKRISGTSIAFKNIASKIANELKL

inhibition [1] [%]	inhibition [2] [%]	inhibition [3] [%]	inhibition [4] [%]	inhibition [5] [%]	inhibition [6] [%]	inhibition [7] [%]	inhibition [8] [%]	inhibition [9] [%]	inhibition [10] [%]	inhibition [11] [%]	SMILES
63	74	< 50	81	< 50	< 50	< 50	88	< 50	94	< 50	O[C@H]1CC[C@H](Nc2nccc(-n3ncc4ccccc43)n2)CC1
< 50	< 50	< 50	83	< 50	< 50	< 50	< 50	< 50	90	< 50	O[C@H]1CC[C@H](Nc2nccc(-n3ccc4ccccc43)n2)CC1
94		88			< 50				100		O[C@H]1CC[C@H](Nc2nccc(-c3n[nH]c4ccccc34)n2)CC1
98	94	< 50	92	85	< 50	< 50	94	< 50	94	< 50	O[C@H]1CC[C@H](Nc2nccc(-n3nnc4ccccc43)n2)CC1
			> 85								CS(=O)(=O)CCCOc1cccc2c1ccn2-c1ccnc(N[C@H]2CC[C@H](C(=O)N3CCC(O)CC3)CC2)n1
